KCNQ1 inh: inhibitors of human KCNQ1 channel, primary screen, cell-based, thallium flux, high-throughput; Potassium voltage-gated channel subfamily KQT member 1 (Homo sapiens), P51787; CHO-K1 KCNQ1, FluxOR thallium flux fluorescence; hits give high values; B-score at 10 µM; hit rate 1.3% among 310,000; AID 2642, 2010;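 active means compounds whose thallium flux B-score, printed positive for inhibition, exceeds three library SD while starting fluorescence stays within three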;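 further: channel opened by potassium depolarization with thallium stimulus after 20 min compound exposure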
KCNQ1 pot: potentiators or activators of KCNQ1 channel, primary screen, cell-based, thallium flux, high-throughput; Potassium voltage-gated channel subfamily KQT member 1 (Homo sapiens), P51787; CHO-K1 KCNQ1, thallium flux FluxOR fluorescence; hits give high values; B-score at 10 µM; hit rate 0.35% among 310,000; AID 2648, 2010;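 active means fluorescence ratio B-score, a plate-corrected score, at least three library SD, with initial intensity B-score within 5 SD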
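assay system = CHO-K1 cells stably expressing KCNQ1 | medium = assay buffer, equal DMSO in all wells | timing = 37 °C overnight plating, 90-min dark dye load, 20-min compound pretreatment | measured by = kinetic FluxOR thallium fluorescence, 10-s 1-Hz baseline, 110-s post-stimulus read | measure = fluorescence change relative to baseline, converted to B score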
KCNK3 block: human KCNK3 channel inhibitors, primary screen, CHO cells, FluxOR thallium flux, B-score. FluxOR fluorescence; hits give low values. Potassium channel subfamily K member 3 (Homo sapiens), O14649. B-score at 10 µM. hit rate 0.84% among 340,000. AID 602410, 2012;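 active means B-score under library mean minus 4 SD, starting fluorescence ratio at most library mean plus 5 SD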;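 further: more negative B-score means stronger inhibition of thallium flux through KCNK3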
Kir21 block: inhibitors of mouse Kir2.1 inward-rectifier potassium channel; HEK293-Kir2.1, FluxOR thallium flux fluorescence; hits give low values; Inward rectifier potassium channel 2 (Mus musculus), P35561; B-score at 10 µM; hit rate 0.85% among 310,000;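 active means fluorescence ratio B-score at or below minus 3 SD of library scores, with starting-brightness B-score within 2 SD, cut at about -4.2 in these data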;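 further: channel flux triggered by added potassium and thallium sulfate stimulus; B-score of peak minus minimum fluorescence over baseline after thallium stimulus; more negative B-score means stronger Kir2.1 block with less thallium influx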
hERG protect: hERG rescue from dofetilide block, primary screen, cell-based, CHO-hERG, FluxOR thallium flux, dofetilide IC70; Voltage-gated inwardly rectifying potassium channel KCNH2 (Homo sapiens), Q12809; hit rate 0.51% among 310,000; dofetilide IC70 present; AID 1511, 2009; activation (rescue from dofetilide block), less the hit threshold, % at 10 µM;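 active means activation above the mean of controls blocked by dofetilide plus 5 SD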;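 further: thallium influx through hERG after potassium depolarization seen as dye fluorescence rise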
KCNK9 inh: KCNK9 potassium channel inhibitors, primary screen, HEK293 cells, thallium flux; AID 488922, 2010; hit rate 1.2% among 310,000; FluxOR thallium flux fluorescence; hits give low values; B-score at 10 µM;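 active means ratio B-score over 3 SD below the library mean, with starting fluorescence within 5 SD of its mean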;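 further: negative B-score means less thallium flux so channel inhibition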
Target sequence (Q9NPC2 whole entry, looked up): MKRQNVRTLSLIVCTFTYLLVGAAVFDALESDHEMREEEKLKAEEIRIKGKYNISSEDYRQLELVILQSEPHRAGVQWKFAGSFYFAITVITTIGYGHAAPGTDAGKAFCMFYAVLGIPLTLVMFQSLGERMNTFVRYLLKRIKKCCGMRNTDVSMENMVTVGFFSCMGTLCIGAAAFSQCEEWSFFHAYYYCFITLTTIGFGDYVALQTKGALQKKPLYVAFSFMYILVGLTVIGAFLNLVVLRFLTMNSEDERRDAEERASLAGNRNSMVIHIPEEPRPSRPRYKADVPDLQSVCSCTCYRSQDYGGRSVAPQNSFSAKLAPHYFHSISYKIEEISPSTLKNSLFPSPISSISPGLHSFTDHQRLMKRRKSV
KCNK9 inh conf: KCNK9 potassium channel inhibitors, confirmation, HEK293 cells, thallium flux, duplicate; shares compounds with KCNK9 inh; FluxOR thallium flux fluorescence; inhibition, % at 10 µM; hit rate 43% among 4,900; AID 492992, 2010;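 active means thallium signal inhibited by more than 5 SD of the compound-free buffer control wells, on both duplicate plates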;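 further: 0% = assay buffer control wells without compound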
Kir21 sel: mouse Kir2.1 channel inhibition, confirmation, selectivity assay for KCNK9 modulator project, cell-based, HEK293, thallium flux; hit rate 4% among 4,900; shares compounds with KCNK9 inh; AID 492993, 2010; inhibition, % at 10 µM; Kir2.1 cells, FluxOR thallium flux fluorescence;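 active means thallium signal drop more than 5 SD beyond the mean of the no-compound control wells, seen in both duplicate plates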;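 further: signal is fluorescence rise after thallium addition divided by baseline fluorescence; plate controls were assay buffer only for no effect and full block by chlorpromazine control for full effect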
KCNK9 uninduced: thallium flux in non-induced HEK293 cells, confirmation, counter-screen for KCNK9 inhibitor project, cell-based, second counter screen, non-induced KCNK9-HEK293 | FluxOR thallium flux | shares compounds with KCNK9 inh | inhibition, % at 10 µM | AID 492997, 2010 | hit rate 40% among 4,900;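 active means thallium signal drop beyond 5 SD of the untreated control mean, on both duplicate plates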;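 further: plate controls were buffer only IC0 wells for no effect and SID17386958 at its maximal inhibitory level for full effect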
* marks the source's active call; other numbers are inactive results; i = inactive; / = no result shown. Only some compounds are listed: those with a hit (about 3.7% of all), similar ones and a draw of the others.

SMILES | KCNQ1 inh | KCNQ1 pot | KCNK3 block | Kir21 block | hERG protect | KCNK9 inh | KCNK9 inh conf | Kir21 sel | KCNK9 uninduced
CCOc1ccccc1NC(=O)NNC(=O)c1ccc2ccccc2c1 | i | i | i | -0.31 | -6 | i | / | / | /
COc1ccc2[nH]c3c(c2c1)CCN1C(=O)C(CC(=O)NC/C=C(\C)CCC=C(C)C)C[C@H](C(=O)N(C(C)C)C(C)C)[C@@]31C (some centres undefined) | / | / | i | / | / | / | / | / | /
Cc1noc(C)c1COC(=O)CNC(=O)c1cccc(F)c1 | i | i | i | 0.04 | -14 | i | / | / | /
CSc1ccc(CN(C)CC(=O)NC(=O)NC(C)(C)C)cc1 | i | i | i | -1.2 | -9 | i | i | i | i
COc1cc2nc(Nc3ccc(C)c(Cl)c3)nc(N)c2cc1OC | i | i | i | -0.1 | -5 | -16* | i | i | i
CC1CCCN(S(=O)(=O)c2cccc(C(=O)NCC3CCCO3)c2)C1 (centres undefined) | / | / | i | / | / | / | / | / | /
COc1ccc(S(=O)Cc2ccc(C(=O)N3CCN(c4cccc(C)c4C)CC3)o2)cc1 (centres undefined) | i | i | i | 2.5 | -22 | i | / | / | /
CCOC(=O)C1=C(C)N=C2SC(CC)C(=O)N2C1c1cccc(F)c1 (centres undefined) | i | i | i | -1.1 | -12 | -12* | 36%* | i | 34%*
CC1=C(SCc2ccccc2)C(=O)c2ccccc2C1=O | / | / | i | / | / | / | / | / | /
COC(=O)c1ccc(C(=O)OC)c(NC(=O)COC(=O)CC2CC3CCC2C3)c1 (centres undefined) | i | i | -14* | -2 | -12 | -13* | 50%* | i | 29%*
O=C(c1cncc(Br)c1)N1CCN(S(=O)(=O)c2ccc3ccccc3c2)CC1 | / | / | i | / | / | / | / | / | /
CCOc1cc(CN2CCN(c3cccc(C(F)(F)F)c3)CC2)ccc1OC | i | i | i | 2.9 | -4 | i | i | i | i
O=C(/C=C/c1cccs1)c1cc(Br)ccc1OC(=O)N1CCOCC1 | i | i | i | 0.64 | -3 | -9.8* | 30%* | i | 23%*
Cc1ccc(NC(=O)c2ccccc2OCc2c(C)noc2C)cc1S(=O)(=O)N(C)C | / | / | i | / | / | / | / | / | /
CCCCc1nc2cc(C(=O)N3CCCCC3CCNC(C)=O)ccc2o1 (centres undefined) | i | i | i | -2.2 | -8 | i | / | / | /
Cc1c(CCC(=O)O)c(=O)oc2cc3oc4c(c3cc12)CCCC4 | i | i | i | 0.93 | -7 | i | i | i | i
CCC1CN(C(=O)NCc2cccc(OC)c2)c2ccccc2O1 (centres undefined) | i | i | i | -0.72 | -2 | i | i | i | i
CCn1nc(C)c(NC(=O)Nc2cccc(Cl)c2Cl)c1C | i | i | i | -0.16 | -1 | i | / | / | /
Cc1occc1C(=O)NCCCCNC(=O)c1ccoc1C | i | i | i | -0.34 | -9 | i | / | / | /
O=C(O)CCC(=O)c1ccc2c(c1)OCCO2 | i | i | i | -0.35 | -2 | i | / | / | /
COc1ccc(/C=C2\SC(=S)N(NS(=O)(=O)c3ccccc3)C2=O)c(OC)c1 | i | 19* | i | 2.5 | -8 | i | i | i | i
COCc1cc(N2CCOCC2)nc(SCc2ccc(Cl)cc2)n1 | i | i | i | 0.23 | -4 | i | / | / | /
Cc1ccc(S(=O)(=O)NC(C)C(=O)N2CCOCCOCCOCCOCC2)cc1 (centres undefined) | i | i | i | 1.3 | -9 | i | / | / | /
Cc1noc(C)c1COc1cccc(C(=O)Nc2ccc3c(c2)OCO3)c1 | i | i | i | 0 | -8 | i | / | / | /
Cc1cc(C)nc(NNC(=O)c2ccccc2O)n1 | i | i | i | 0.56 | -2 | i | / | / | /
SMILES | KCNQ1 inh | KCNQ1 pot | KCNK3 block | Kir21 block | hERG protect | KCNK9 inh | KCNK9 inh conf | Kir21 sel | KCNK9 uninduced
Cc1nc(SCC(=O)NC(C)(C#N)C2CC2)c2c(-c3cccs3)csc2n1 (centres undefined) | i | i | i | -0.46 | -12 | -11* | 48%* | i | i
CC1/C(=C\c2ccc(Cl)cc2)C(=O)C2CC1C2(C)C (centres undefined) | i | i | i | 2.5 | -5 | i | i | i | i
CCOc1ccc(-c2ncncc2-c2ccc(OC)c(OC)c2)c(O)c1 | i | i | i | 0.66 | -5 | i | / | / | /
COc1ccc(N2CCN(C3CCCCC3NS(=O)(=O)c3ccc(Cl)cc3)CC2)cc1 (centres undefined) | i | i | i | 1.1 | -2 | i | i | i | i
COc1ccccc1N1CCN(/N=C/C=C\c2ccccc2[N+](=O)[O-])CC1 | i | i | i | 2.6 | -16 | i | i | i | i
O=C(O)/C=C/C(=O)Nc1cccc2c1-c1ccccc1C2=O | / | / | i | / | / | / | / | / | /
COc1cc(Cl)c(C)cc1NC(=O)COC(=O)c1ccc(CN2CCCC2=O)cc1 | / | / | i | / | / | / | / | / | /
Cc1cc(Cn2ccnc2)c(C)c([N+](=O)[O-])c1Cn1ccnc1 | i | i | i | -3.1 | -5 | i | / | / | /
Cc1c(C(=O)Nc2nc3ccccc3[nH]2)cccc1[N+](=O)[O-] | i | i | i | 1.8 | -5 | -8.4* | 47%* | i | 26%*
CC1Cc2nc(SCC(=O)Nc3ccc4c(c3)OCO4)n(CCc3ccccc3)c(=O)c2S1 (centres undefined) | i | i | i | -1.9 | -10 | -12* | 58%* | i | i
